According to ChEMBL document CHEMBL1123113, “"Reverse" and "symmetrical" analogues of actinomycin D: metabolic activation and in vitro and in vivo tumor growth inhibitory activities” (J Med Chem, 1985):
Several values for one entry are separate records, joined by “and”; a condition that tells them apart may be missing. Identical values can stand only once.

Tests used:
[1] = IC50 DNA/IC50 RNA ratio of the compound; assay type: functional
Summary of the method: (§1)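 P388 cells were exposed for 1 h. IC50 (µM) was taken as 50% reduction of methyl-[3H]thymidine (DNA) or 2-[14C]uridine (RNA) incorporation into acid-precipitable material. The ratio is IC50 DNA divided by IC50 RNA.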

[2] = Minimum tolerated dose is the lethal dose for 10% normal mice for deaths during 21 days; assay type: ADME, organism-based; settings: mouse, in vivo
Summary of the method: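 Tumor-free male BDF1 mice (18–22 g) received a broad dose range ip in 5% dimethyl sulfoxide-saline on days 1, 5 and 9. Deaths were recorded over 21 days. The LD10 (dose killing 10% of animals) was calculated from a plot of log-dose vs. percent mortality.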

P388 [3] = experiment: (§2) Inhibition of DNA synthesis was measured as the concentration required to cause 50% reduction (in 1h) in methyl [3H]thymidine incorporation into acid precipitable material using P388 cells; assay type: functional, cell-based; settings: Mus musculus; summary of the method: as §1
P388 [4] = experiment: (§3) Inhibition of RNA synthesis was measured as the concentration required to cause 50% reduction (in 1h) in 2-[14C]uridine incorporation into acid precipitable material using P388 cells; assay type: functional, cell-based; settings: Mus musculus, P388, 1 h
[5] = Therapeutic index (MTD/MED) value of the compound; settings: read-out: TI
Rattus norvegicus [6] = species on record: Rattus norvegicus; experiment: Compound tested for NADPH oxidation in rat hepatic mycrosomal incubation; assay type: functional
Summary of the method: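 Phenobarbital-induced male Sprague-Dawley rat liver microsomes were placed in both cuvettes, without epinephrine. NADPH 0.4 mM was added to the sample side only, and absorbance was read at 340 nm. Percent stimulation = (drug rate − basal)/basal × 100. Values are the average ± standard errors of triplicates.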

Rattus norvegicus [7] = species on record: Rattus norvegicus; experiment: Compound tested for adrenochrome formation in rat hepatic mycrosomal incubation; assay type: functional
Summary of the method: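 Adrenochrome assay for superoxide: epinephrine in 0.01 N HCl plus 300 µg of phenobarbital-induced rat liver microsomes at 37 °C. NADPH 0.4 mM was added to the sample side 1 min later, and the rate was read at 480 nm (ε 4.02 mM−1 cm−1). Drugs were at ≤100 µM, made in 150 mM KCl–50 mM Tris, pH 7.4. Percent stimulation is over basal rate, in triplicate.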

CCRF-CEM = experiment: Inhibitory dose required for the inhibition of human lymphoblastic leukemia cells(CCRF-CEM); assay type: functional; settings: read-out: ID50 (the source's name)
Mus musculus [8] = experiment: Antitumor activity against P388 leukemia cells in terms of percentage increase in life span in mice at an optimal dose of 300 ug/kg administered ip; assay type: functional
Mus musculus [9] = species on record: Mus musculus; experiment: Antitumor activity against B16 melanoma in terms of percentage increase in life span in mice after 65 days; assay type: functional
Mus musculus [10] = species on record: Mus musculus; experiment: Dose providing an increase in the life span of 45% over control in P388 tumor bearing mice; assay type: functional; settings: read-out: MED
Summary of the method: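 MED is the ip dose in mg/kg, given on days 1, 5 and 9 starting 1 day after implantation, that gives a 45% increase in life span over control in P388-bearing mice. It was derived from plotted log-dose response data.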

Mus musculus [11] = experiment: Antitumor activity against P388 leukemia cells in terms of median survival time of mice at an optimal dose of 300 ug/kg administered ip; assay type: functional
Mus musculus [12] = experiment: Antitumor activity against B16 melanoma in terms of median survival time of mice at an optimal dose of 250 ug/kg administered ip; assay type: functional
Mus musculus [13] = experiment: In vivo antitumor activity was determined against P388 leukemia mice as number of mice survived after administration of 300 ug/Kg dose of compound; Value represented as no of survivors/ treated = 0/8; assay type: functional
Mus musculus [14] = experiment: In vivo antitumor activity was determined against B16 melanoma mice as number of mice survived after administration of 250 ug/Kg dose of compound; Value represented as no of survivors/ treated = 2/9; assay type: functional
P388 [15] = experiment: as §2; assay type: functional; settings: Mus musculus, read-out: ID50 (the source's name); summary of the method: as §1
P388 [16] = experiment: as §3; assay type: functional; settings: Mus musculus, P388, 1 h; read-out: ID50 (the source's name)
[17] = Therapeutic index ([…]) value of the compound; settings: read-out: TI
Summary of the method: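 MED is the dose giving a 45% increase in life span over control in male BDF1 mice implanted ip with 10^6 P388 cells and treated ip on days 1, 5 and 9. MTD is the 21-day LD10 in tumor-free male BDF1 mice (18–22 g), dosed ip on the same days. Both values come from plotted log-dose response data.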

## Cc1c2oc3c(C)c(O)c(N)c(C(=O)N[C@H]4C(=O)N[C@@H](C(C)C)C(=O)N5CCC[C@H]5C(=O)N(C)CC(=O)N(C)[C@H](C(C)C)C(=O)O[C@H]4C)c3nc-2c(C(=O)N[C@@H]2C(=O)N[C@H](C(C)C)C(=O)N3CCC[C@@H]3C(=O)N(C)CC(=O)N(C)[C@@H](C(C)C)C(=O)O[C@@H]2C)cc1=O
[1]
  Ratio: 1

## Cc1c2oc3c(C)c4oc(-c5ccccc5)nc4c(C(=O)N[C@@H]4C(=O)N[C@H](C(C)C)C(=O)N5CCC[C@H]5C(=O)N(C)CC(=O)N(C)[C@@H](C(C)C)C(=O)O[C@@H]4C)c3nc-2c(C(=O)N[C@@H]2C(=O)N[C@H](C(C)C)C(=O)N3CCC[C@H]3C(=O)N(C)CC(=O)N(C)[C@@H](C(C)C)C(=O)O[C@@H]2C)c(N)c1=O
[2]
  MTD at 504 h: 1.8 mg/kg
P388 [3]
  IC50: 800 nM
P388 [4]
  IC50: 70 nM
[5]
  selectivity ratio: 60

## Cc1c2oc3c(C)c(O)c(N)c(C(=O)N[C@@H]4C(=O)N[C@H](C(C)C)C(=O)N5CCC[C@H]5C(=O)N(C)CC(=O)N(C)[C@@H](C(C)C)C(=O)O[C@@H]4C)c3nc-2c(C(=O)N[C@@H]2C(=O)N[C@H](C(C)C)C(=O)N3CCC[C@H]3C(=O)N(C)CC(=O)N(C)[C@@H](C(C)C)C(=O)O[C@@H]2C)cc1=O
[2]
  MTD at 504 h: 3.5 mg/kg
P388 [3]
  IC50: 5100 nM
P388 [4]
  IC50: 5100 nM
[5]
  selectivity ratio: 13

## CCN(CC)C(=O)c1cc(=O)c(C)c2oc3c(C)c4oc(-c5ccccc5)nc4c(C(=O)N(CC)CC)c3nc1-2
Rattus norvegicus [6]
  NADPH oxidation: 8.9 nM min-1 (mg of protein)-1
Rattus norvegicus [7]
  adrenochrome formation: 2.13 nM min-1 (mg of protein)-1

## Cc1nc2c(C(=O)N[C@H]3C(=O)N[C@@H](C(C)C)C(=O)N4CCC[C@H]4C(=O)N(C)CC(=O)N(C)[C@H](C(C)C)C(=O)O[C@H]3C)c3nc4c(C(=O)N[C@@H]5C(=O)N[C@H](C(C)C)C(=O)N6CCC[C@@H]6C(=O)N(C)CC(=O)N(C)[C@@H](C(C)C)C(=O)O[C@@H]5C)c(N)c(=O)c(C)c-4oc3c(C)c2o1
[1]
  Ratio: 11.2

## CCN(CC)C(=O)c1c2nc3c(C(=O)N(CC)CC)c4nc(C)oc4c(C)c3oc-2c(C)c(=O)c1N
Rattus norvegicus [6]
  NADPH oxidation: 8.9 nM min-1 (mg of protein)-1
Rattus norvegicus [7]
  adrenochrome formation: 2.13 nM min-1 (mg of protein)-1

## Cc1c2oc3c(C)ccc(C(=O)N[C@@H]4C(=O)N[C@H](C(C)C)C(=O)N5CCC[C@H]5C(=O)NCC(=O)N[C@@H](C(C)C)C(=O)O[C@@H]4C)c3nc-2c(C(=O)N[C@@H]2C(=O)N[C@H](C(C)C)C(=O)N3CCC[C@H]3C(=O)NCC(=O)N[C@@H](C(C)C)C(=O)O[C@@H]2C)c(N)c1=O [ACTINOMYCITIN]
CCRF-CEM
  IC50: 50 nM
Mus musculus [8]
  ILS at 0.3 mg/kg: 136%
Mus musculus [9]
  ILS: 48%
[2]
  MTD at 504 h: 0.25 mg/kg
Mus musculus [10]
  minimal effective dose: 0.0625 mg/kg
Mus musculus [11]
  MST: 26 days
Mus musculus [12]
  MST: 43 range
Mus musculus [13]
  Survivors: 0
Mus musculus [14]
  Survivors: 2
P388 [15]
  IC50: 1.12 nM
P388 [16]
  IC50: 0.05 nM
Rattus norvegicus [6]
  NADPH oxidation: 9.11 nM min-1 (mg of protein)-1 and 10.01 nM min-1 (mg of protein)-1
Rattus norvegicus [7]
  adrenochrome formation: 2.11 nM min-1 (mg of protein)-1 and 2.29 nM min-1 (mg of protein)-1
[17]
  selectivity ratio: 4
